Experimental data published in ChEMBL document CHEMBL1649139, “A novel gene, erm(41), confers inducible macrolide resistance to clinical isolates of Mycobacterium abscessus but is absent from Mycobacterium chelonae” (2009).
In brackets after ≈: the same amount, converted by molar mass.

Tests used:
Type in all cases: functional
[1] = test system: Mycolicibacterium smegmatis; assay: Antimicrobial activity against Mycobacterium smegmatis transformed with erm allele Mycobacterium abscessus isolate MC879-2 by broth microdilution method
[2] = test system: Mycobacteroides abscessus; assay: Antimicrobial activity against Mycobacterium abscessus isolate MC723 at day 5 preincubated with 0.1 ug/ml erythromycin for 3 days by broth microdilution method
How it was run: (§1)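 Clinical M. abscessus isolates were preincubated for 3 days, either in medium alone or in clarithromycin or erythromycin at 0.01 to 1 μg/ml, allowing at least two generations of growth judged by turbidity. The clarithromycin MIC was then determined by CLSI-conforming broth microdilution, with plates read on day 3 and on extended incubation (days 5 to 14).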

[3] = test system: Mycobacteroides abscessus; assay: Antimicrobial activity against Mycobacterium abscessus isolate MC1028 at day 3 by broth microdilution method; details: isolate MC1028, 72 h
How it was run: (§2)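 Clarithromycin MIC by CLSI-conforming broth microdilution. Before testing, cultures were preincubated for 3 days, either in medium alone or in clarithromycin or erythromycin (tested range 0.01–1 μg/ml). Preincubation ran for at least two generations, judged by turbidity increase. Plates were read on day 3 and on extended incubation at days 5 to 14.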

[4] = test system: Mycolicibacterium smegmatis; assay: Antimicrobial activity against Mycobacterium smegmatis transformed with erm allele Mycobacterium abscessus isolate MC1082 by broth microdilution method
[5] = test system: Mycobacteroides abscessus; assay: Antimicrobial activity against Mycobacterium abscessus isolate MC720 at day 3 preincubated with 0.1 ug/ml for 3 days by broth microdilution method
How it was run: (§3)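 Clarithromycin MIC by broth microdilution following CLSI guidelines. Before testing, organisms were preincubated for 3 days in medium alone or in clarithromycin or erythromycin (0.01–1 μg/ml), long enough for at least two generations judged by turbidity increase. MICs were read on day 3 and again on extended incubation out to day 14.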

[6] = test system: Mycolicibacterium smegmatis; assay: Antimicrobial activity against Mycobacterium smegmatis transformed with erm allele Mycobacterium abscessus isolate MC879 preincubated with 2 ug/ml erythromycin for 20 to 24 hrs by broth microdilution method
[7] = test system: Mycobacteroides abscessus; assay: Antimicrobial activity against Mycobacterium abscessus isolate MC958 at day 3 by broth microdilution method; details: isolate MC958, 72 h
How it was run: (§4)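 Clarithromycin MIC by broth microdilution following CLSI guidelines. Organisms were preincubated […], for 3 days before the assay. This allowed at least two generations, judged by the rise in turbidity. The MIC was read at the stated day, with incubation extended from day 3 to as long as 14 days.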

[8] = test system: Mycobacteroides abscessus; assay: Antimicrobial activity against Mycobacterium abscessus isolate MC958 on day 14 by broth microdilution method; details: isolate MC958, 336 h
[9] = test system: Mycobacteroides abscessus; assay: Antimicrobial activity against Mycobacterium abscessus isolate MC958 at day 7 preincubated with 0.1 ug/ml erythromycin for 3 days by broth microdilution method
[10] = test system: Mycobacteroides abscessus; assay: Antimicrobial activity against Mycobacterium abscessus isolate MC1448 at day 14 preincubated with 0.1 ug/ml for 3 days by broth microdilution method; how it was run: as §2
[11] = test system: Mycobacteroides abscessus; assay: Antimicrobial activity against Mycobacterium abscessus isolate MC720 at day 5 preincubated with 0.1 ug/ml erythromycin for 3 days by broth microdilution method; how it was run: as §1
[12] = test system: Mycobacteroides abscessus; assay: Antimicrobial activity against Mycobacterium abscessus isolate MC724 at day 14 by broth microdilution method; details: isolate MC724, 336 h; how it was run: as §3
[13] = test system: Mycobacteroides abscessus; assay: Antimicrobial activity against Mycobacterium abscessus isolate MC1448 at day 9 preincubated with 0.1 ug/ml erythromycin for 3 days by broth microdilution method; how it was run: as §3
[14] = test system: Mycobacteroides abscessus; assay: Antimicrobial activity against Mycobacterium abscessus isolate MC724 at day 9 preincubated with 0.1 ug/ml for 3 days by broth microdilution method
How it was run: (§5)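 To test inducible resistance, cultures were preincubated for 3 days in clarithromycin or erythromycin, within 0.01–1 μg/ml. The period was set so cultures passed at least two generations, judged by turbidity increase. Clarithromycin MIC was then determined by CLSI-conforming broth microdilution and read on the stated day, from day 3 up to 14.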

[15] = test system: Mycobacteroides abscessus; assay: Antimicrobial activity against Mycobacterium abscessus isolate MC879 at day 3 preincubated with 0.1 ug/ml erythromycin for 3 days by broth microdilution method; how it was run: as §5
[16] = test system: Mycobacteroides abscessus; assay: Antimicrobial activity against Mycobacterium abscessus isolate MAB30 at day 3 preincubated with 0.1 ug/ml erythromycin for 3 days by broth microdilution method; how it was run: as §2
[17] = test system: Mycobacteroides abscessus; assay: Antimicrobial activity against Mycobacterium abscessus isolate MC719 at day 7 by broth microdilution method; details: isolate MC719, 168 h; how it was run: as §1
[18] = test system: Mycobacteroides abscessus; assay: Antimicrobial activity against Mycobacterium abscessus isolate MC1082 at day 3 by broth microdilution method; details: isolate MC1082, 72 h; how it was run: as §2
[19] = test system: Mycobacteroides abscessus; assay: Antimicrobial activity against Mycobacterium abscessus isolate MC1082 at day 5 preincubated with 0.1 ug/ml for 3 days by broth microdilution method; how it was run: as §2
[20] = test system: Mycobacteroides abscessus; assay: Antimicrobial activity against Mycobacterium abscessus isolate MC958 at day 9 preincubated with 0.1 ug/ml erythromycin for 3 days by broth microdilution method
[21] = test system: Mycobacteroides abscessus; assay: Antimicrobial activity against Mycobacterium abscessus isolate MC958 at day 9 by broth microdilution method; details: isolate MC958, 216 h
[22] = test system: Mycobacteroides abscessus; assay: Antimicrobial activity against Mycobacterium abscessus isolate MC1028 at day 7 by broth microdilution method; details: isolate MC1028, 168 h; how it was run: as §2
[23] = test system: Mycobacteroides abscessus; assay: Antimicrobial activity against Mycobacterium abscessus isolate MC879-2 at day 9 preincubated with 0.1 ug/ml erythromycin for 3 days by broth microdilution method
[24] = test system: Mycobacteroides abscessus; assay: Antimicrobial activity against Mycobacterium abscessus isolate MC719 at day 14 preincubated with 0.1 ug/ml erythromycin for 3 days by broth microdilution method; how it was run: as §3
[25] = test system: Mycobacteroides abscessus; assay: Antimicrobial activity against Mycobacterium abscessus isolate MC879 at day 7 preincubated with 0.1 ug/ml erythromycin for 3 days by broth microdilution method; how it was run: as §5
[26] = test system: Mycobacteroides abscessus; assay: Antimicrobial activity against Mycobacterium abscessus isolate MC724 at day 9 by broth microdilution method; details: isolate MC724, 216 h; how it was run: as §4
[27] = test system: Mycobacteroides abscessus; assay: Antimicrobial activity against Mycobacterium abscessus isolate MC723 at day 9 preincubated with 0.1 ug/ml for 3 days by broth microdilution method; how it was run: as §3
[28] = test system: Mycobacteroides abscessus; assay: Antimicrobial activity against Mycobacterium abscessus isolate MC879-2 at day 14 by broth microdilution method; details: isolate MC879-2, 336 h
[29] = test system: Mycobacteroides abscessus; assay: Antimicrobial activity against Mycobacterium abscessus isolate MC1082 at day 9 preincubated with 0.1 ug/ml erythromycin for 3 days by broth microdilution method; how it was run: as §2
[30] = test system: Mycolicibacterium smegmatis; assay: Antimicrobial activity against Mycobacterium smegmatis transformed with erm allele Mycobacterium abscessus isolate MAB30 by broth microdilution method
[31] = test system: Mycobacteroides abscessus; assay: Antimicrobial activity against Mycobacterium abscessus isolate MC1448 at day 3 by broth microdilution method; details: isolate MC1448, 72 h; how it was run: as §2
[32] = test system: Mycobacteroides abscessus; assay: Antimicrobial activity against Mycobacterium abscessus isolate MC723 at day 3 by broth microdilution method; details: isolate MC723, 72 h; how it was run: as §3
[33] = test system: Mycobacteroides abscessus; assay: Antimicrobial activity against Mycobacterium abscessus isolate MC719 at day 14 preincubated with 0.1 ug/ml for 3 days by broth microdilution method; how it was run: as §3
[34] = test system: Mycobacteroides abscessus; assay: Antimicrobial activity against Mycobacterium abscessus isolate MC1082 at day 3 preincubated with 0.1 ug/ml for 3 days by broth microdilution method; how it was run: as §2
[35] = test system: Mycobacteroides abscessus; assay: Antimicrobial activity against Mycobacterium abscessus isolate MC719 at day 14 by broth microdilution method; details: isolate MC719, 336 h; how it was run: as §3
[36] = test system: Mycolicibacterium smegmatis; assay: Antimicrobial activity against Mycobacterium smegmatis transformed with erm allele Mycobacterium abscessus isolate MC1028 by broth microdilution method

SMILES: CC[C@H]1OC(=O)[C@H](C)[C@@H](O[C@H]2C[C@@](C)(OC)[C@@H](O)[C@H](C)O2)[C@H](C)[C@@H](O[C@@H]2O[C@H](C)C[C@H](N(C)C)[C@H]2O)[C@](C)(OC)C[C@@H](C)C(=O)[C@H](C)[C@@H](O)[C@]1(C)O [CLARITHROMYCIN]
- MIC [1]: 2 µg/mL (≈ 2.67 µM)
- MIC [2]: 4 µg/mL
- MIC [3]: ≤ 0.5 µg/mL
- MIC [4]: ≤ 0.5 µg/mL
- MIC [5]: ≤ 0.5 µg/mL
- MIC [6]: 16 µg/mL
- MIC [7]: ≤ 0.5 µg/mL
- MIC [8]: 32 µg/mL (≈ 42.8 µM)
- MIC [9]: > 32 µg/mL
- MIC [10]: > 32 µg/mL
- MIC [11]: 4 µg/mL
- MIC [12]: > 32 µg/mL
- MIC [13]: > 32 µg/mL
- MIC [14]: > 32 µg/mL
- MIC [15]: ≤ 0.5 µg/mL
- MIC [16]: ≤ 0.5 µg/mL
- MIC [17]: 8 µg/mL (≈ 10.7 µM)
- MIC [18]: ≤ 0.5 µg/mL
- MIC [19]: ≤ 0.5 µg/mL
- MIC [20]: > 32 µg/mL
- MIC [21]: > 32 µg/mL
- MIC [22]: ≤ 0.5 µg/mL
- MIC [23]: > 32 µg/mL
- MIC [24]: > 32 µg/mL
- MIC [25]: > 32 µg/mL
- MIC [26]: > 32 µg/mL
- MIC [27]: > 32 µg/mL
- MIC [28]: > 32 µg/mL
- MIC [29]: ≤ 0.5 µg/mL
- MIC [30]: ≤ 0.5 µg/mL
- MIC [31]: > 32 µg/mL
- MIC [32]: ≤ 0.5 µg/mL
- MIC [33]: > 32 µg/mL
- MIC [34]: ≤ 0.5 µg/mL
- MIC [35]: > 32 µg/mL
- MIC [36]: ≤ 0.5 µg/mL
